ChEMBL document CHEMBL1649207, “Role of porins in the susceptibility of Mycobacterium smegmatis and Mycobacterium chelonae to aldehyde-based disinfectants and drugs” (2009)
≈ marks a conversion by molar mass, not a printed value. Calls of active or inactive are those of the source. No cut-off for these calls is given here.

Legend:
[1] = test system: Mycobacteroides chelonae; test: Antimicrobial activity against Mycobacterium chelonae ATCC 35752 harboring pZS01 carrying mspA gene by resazurine microtiter assay; assay type: functional
[2] = test system: Mycobacteroides chelonae; test: Antimicrobial activity against Mycobacterium chelonae 9917 harboring pZS01 carrying mspA gene by resazurine microtiter assay; assay type: functional
[3] = test system: Mycolicibacterium smegmatis; test: Antimicrobial activity against Mycobacterium smegmatis str. MC2 155 deficient in production of polar phosphatidylinositol mannoside; assay type: functional, organism-based
[4] = test system: Mycolicibacterium smegmatis; test: Antimicrobial activity against Mycobacterium smegmatis str. MC2 155 deficient in production of lipomannan and lipoarabinomannan; assay type: functional, organism-based
[5] = test system: Mycolicibacterium smegmatis; test: Antimicrobial activity against Lsr2-deficient Mycobacterium smegmatis str. MC2 155; assay type: functional, organism-based
[6] = test system: Mycolicibacterium smegmatis; test: Antimicrobial activity against Mycobacterium smegmatis str. MC2 155 deficient in mycothiol biosynthesis; assay type: functional, organism-based
[7] = test system: Mycolicibacterium smegmatis; test: Antimicrobial activity against Mycobacterium smegmatis str. MC2 155 deficient in glycopeptidolipid biosynthesis; assay type: functional, organism-based
[8] = test system: Mycolicibacterium smegmatis; test: Antimicrobial activity against Mycobacterium smegmatis str. MC2 155 deficient in production of lipomannan and produces truncated lipoarabinomannan; assay type: functional, organism-based
[9] = test system: Mycolicibacterium smegmatis; test: Antimicrobial activity against Mycobacterium smegmatis str. MC2 155 harboring embA mutant gene; assay type: functional, organism-based
[10] = test system: Mycolicibacterium smegmatis; test: Antimicrobial activity against Mycobacterium smegmatis str. MC2 155 harboring embB mutant gene; assay type: functional, organism-based
[11] = test system: Mycolicibacterium smegmatis; test: Antimicrobial activity against MspA-deficient Mycobacterium smegmatis str. MC2 155; assay type: functional, organism-based
[12] = test system: Mycolicibacterium smegmatis; test: Antimicrobial activity against MspA- and MspC-deficient Mycobacterium smegmatis str. MC2 155; assay type: functional, organism-based
[13] = test system: Mycobacteroides chelonae; test: Antimicrobial activity against Mycobacterium chelonae ATCC 35752 by resazurine microtiter assay; assay type: functional
Method in brief: (§1)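 Colorimetric resazurin microtiter MIC assay in 7H9-oleic acid-albumin-dextrose-catalase broth at 30°C, with well-dispersed bacteria. Growth was also checked by visual scanning to confirm the readings. At least three repeats on independent culture batches.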

[14] = test system: Mycobacteroides chelonae; test: Antimicrobial activity against Mycobacterium chelonae 9917 by resazurine microtiter assay; assay type: functional; method in brief: as §1
[15] = Mycobacteroides chelonae, 9917, Urine

Compound | MIC [13] [µg/mL] | MIC [14] [µg/mL] | MIC ([1]; ATCC 35752, Urine) [µg/mL] | MIC [2, 15] [µg/mL] | further results
O=CCCCC=O | – | – | – | – | Activity ([1]; Urine): Active; Activity ([2]; Urine): Active; Activity [3]: inactive; Activity [4]: inactive; Activity [5]: inactive; Activity [6]: inactive; Activity [7]: inactive; Activity [8]: Active; Activity [9]: Active; Activity [10]: Active; Activity [11]: inactive; Activity [12]: inactive
O=Cc1ccccc1C=O | – | – | – | – | Activity ([1]; Urine): Active; Activity ([2]; Urine): Active
CC1(C)S[C@@H]2[C@H](NC(=O)[C@H](N)c3ccccc3)C(=O)N2[C@H]1C(=O)O [AMPICILLIN] | > 500 | > 500 | – | – | –
CC[C@H]1OC(=O)[C@H](C)[C@@H](O[C@H]2C[C@@](C)(OC)[C@@H](O)[C@H](C)O2)[C@H](C)[C@@H](O[C@@H]2O[C@H](C)C[C@H](N(C)C)[C@H]2O)[C@](C)(O)C[C@@H](C)CN(C)[C@H](C)[C@@H](O)[C@]1(C)O [AZITHROMYCIN] | 500 (≈ 668 µM) | 500 (≈ 668 µM) | 500 (≈ 668 µM) | 500 (≈ 668 µM) | –
O=C(N[C@H](CO)[C@H](O)c1ccc([N+](=O)[O-])cc1)C(Cl)Cl [CHLORAMPHENICOL] | > 500 | > 500 | 50 (≈ 155 µM) | 50 (≈ 155 µM) | –
O=C(O)c1cn(C2CC2)c2cc(N3CCNCC3)c(F)cc2c1=O [CIPROFLOXACIN] | 1.5 (≈ 4.53 µM) | 5 (≈ 15.1 µM) | 2.5 (≈ 7.54 µM) | 1 (≈ 3.02 µM) | –
CC[C@H]1OC(=O)[C@H](C)[C@@H](O[C@H]2C[C@@](C)(OC)[C@@H](O)[C@H](C)O2)[C@H](C)[C@@H](O[C@@H]2O[C@H](C)C[C@H](N(C)C)[C@H]2O)[C@](C)(OC)C[C@@H](C)C(=O)[C@H](C)[C@@H](O)[C@]1(C)O [CLARITHROMYCIN] | 25 (≈ 33.4 µM) | > 250 | 50 (≈ 66.8 µM) | 25 (≈ 33.4 µM) | –
CC[C@H]1OC(=O)[C@H](C)[C@@H](O[C@H]2C[C@@](C)(OC)[C@@H](O)[C@H](C)O2)[C@H](C)[C@@H](O[C@@H]2O[C@H](C)C[C@H](N(C)C)[C@H]2O)[C@](C)(O)C[C@@H](C)C(=O)[C@H](C)[C@@H](O)[C@]1(C)O [ERYTHROMYCIN] | 20 (≈ 27.3 µM) | 500 (≈ 681 µM) | 0.25 (≈ 0.341 µM) | 1 (≈ 1.36 µM) | –
CC[C@@H](CO)NCCN[C@@H](CC)CO [ETHAMBUTOL] | > 500 | > 500 | 25 (≈ 122 µM) | 250 (≈ 1220 µM) | –
CCc1cc(C(N)=S)ccn1 [ETHIONAMIDE] | > 400 | > 400 | 50 (≈ 301 µM) | 50 (≈ 301 µM) | –
CN[C@@H]1C[C@H](N)[C@@H](O)[C@H](O[C@H]2O[C@H](CO)[C@H](O)[C@@H]3O[C@@]4(O[C@@H]23)O[C@H]([C@H](N)CO)[C@H](O)[C@H](O)[C@H]4O)[C@H]1O [HYGROMYCIN] | > 500 | > 500 | – | – | –
NNC(=O)c1ccncc1 [ISONIAZID] | > 400 | > 400 | – | – | –
NC[C@H]1O[C@H](O[C@H]2[C@H](O)[C@@H](O[C@H]3O[C@H](CO)[C@@H](O)[C@H](N)[C@H]3O)[C@H](N)C[C@@H]2N)[C@H](O)[C@@H](O)[C@@H]1O [KANAMYCIN] | 50 (≈ 103 µM) | 10 (≈ 20.6 µM) | – | – | –
CC(=O)NC[C@H]1CN(c2ccc(N3CCOCC3)c(F)c2)C(=O)O1 [LINEZOLID] | 25 (≈ 74.1 µM) | 100 (≈ 296 µM) | 5 (≈ 14.8 µM) | 1 (≈ 2.96 µM) | –
CCn1cc(C(=O)O)c(=O)c2cc(F)c(N3CCNCC3)cc21 [NORFLOXACIN] | 5 (≈ 15.7 µM) | 5 (≈ 15.7 µM) | – | – | –
NC(=O)c1cnccn1 [PYRAZINAMIDE] | > 500 | > 500 | – | – | –
CO[C@H]1/C=C/O[C@@]2(C)Oc3c(C)c(O)c4c(O)c(c(/C=N/N5CCN(C)CC5)c(O)c4c3C2=O)NC(=O)/C(C)=C\C=C\[C@H](C)[C@H](O)[C@@H](C)[C@@H](O)[C@@H](C)[C@H](OC(C)=O)[C@@H]1C [RIFAMPIN] | 25 (≈ 30.4 µM) | > 500 | 5 (≈ 6.08 µM) | 100 (≈ 122 µM) | –
CN[C@@H]1[C@H](O[C@H]2[C@H](O[C@H]3[C@H](O)[C@@H](O)[C@H](N=C(N)N)[C@@H](O)[C@@H]3N=C(N)N)O[C@@H](C)[C@]2(O)C=O)O[C@@H](CO)[C@H](O)[C@H]1O [STREPTOMYCIN] | 200 (≈ 344 µM) | 10 (≈ 17.2 µM) | 250 (≈ 430 µM) | 10 (≈ 17.2 µM) | –
CN(C)[C@@H]1C(O)=C(C(N)=O)C(=O)[C@@]2(O)C(O)=C3C(=O)c4c(O)cccc4[C@@](C)(O)[C@H]3C[C@@H]12 [TETRACYCLINE] | 50 (≈ 113 µM) | > 500 | 5 (≈ 11.3 µM) | 25 (≈ 56.3 µM) | –
NC[C@H]1O[C@H](O[C@H]2[C@H](O)[C@@H](O[C@H]3O[C@H](CO)[C@@H](O)[C@H](N)[C@H]3O)[C@H](N)C[C@@H]2N)[C@H](N)C[C@@H]1O [TOBRAMYCIN] | 25 (≈ 53.5 µM) | 25 (≈ 53.5 µM) | – | – | –
CN[C@H](CC(C)C)C(=O)N[C@H]1C(=O)N[C@@H](CC(N)=O)C(=O)N[C@H]2C(=O)N[C@H]3C(=O)N[C@H](C(=O)N[C@H](C(=O)O)c4cc(O)cc(O)c4-c4cc3ccc4O)[C@H](O)c3ccc(c(Cl)c3)Oc3cc2cc(c3O[C@@H]2O[C@H](CO)[C@@H](O)[C@H](O)[C@H]2O[C@H]2C[C@](C)(N)[C@H](O)[C@H](C)O2)Oc2ccc(cc2Cl)[C@H]1O [VANCOMYCIN] | 5 (≈ 3.45 µM) | > 500 | 5 (≈ 3.45 µM) | 25 (≈ 17.3 µM) | –
GENTAMICIN | 7.5 | 15 | – | – | MIC ([1]; Urine): 7.5 µg/mL; MIC ([2]; Urine): 20 µg/mL
